Values after ≈ are worked out from the molar mass of the structure shown.
Experiments:
[1] = Inhibition of human ATPsynthase
[2] = Inhibition of Mycobacterium smegmatis ATPsynthase; design: species or system Mycolicibacterium smegmatis
[3] = tested on: Mycobacterium tuberculosis; test: Antimycobacterial activity against Mycobacterium tuberculosis H37Rv ATCC 27294 assessed as reduction in bacterial growth incubated for 4 days under aerobic condition by alamar blue based fluorescence assay; assay type: functional; conditions: H37Rv ATCC 27294, 96 h, time 4 day
Method in brief: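 Replicating aerobic culture of M.tb H37Rv, MABA read-out; value is the minimum inhibitory concentration in µg/mL; assay run at the Institute for Tuberculosis Research, University of Illinois at Chicago.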

[4] = tested on: Vero; test: Cytotoxicity against African green monkey Vero cells assessed as reduction in cell viability incubated for 72 hrs by MTS-PMS assay; assay type: cell-based; conditions: Chlorocebus sabaeus
Method in brief: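 Mammalian cytotoxicity measured in Vero (green monkey kidney epithelial) cells; value reported as IC50 in µg/mL.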

[5] = Metabolic stability in human liver microsomes assessed as intrinsic clearance; assay type: ADME, Microsome
[6] = Metabolic stability in mouse liver microsomes assessed as intrinsic clearance; assay type: ADME, Microsome
[7] = tested on: Mycobacterium tuberculosis; test: Antimycobacterial activity against Mycobacterium tuberculosis H37Rv ATCC 27294 assessed as reduction in bacterial growth incubated for 10 days in under anaerobic condition by luminometric assay; assay type: functional; conditions: H37Rv ATCC 27294, 240 h, time 10 day
Method in brief: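 Growth inhibition of M.tb H37Rv under non-replicating conditions (LORA), reported as minimum inhibitory concentration in µg/mL; tested at the Institute for Tuberculosis Research, University of Illinois at Chicago.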

[8] = tested on: ATP synthase (human vs Mycobacterium smegmatis); test: Selectivity index, ratio of IC50 for human ATPsynthase to IC50 for Mycobacterium smegmatis ATPsynthase; assay type: toxicity; conditions: read-out: Ratio IC50

Question: What does the source list for `Cc1ccc(N2CCN(C)CC2)c2c1CCN(C(=O)N1CCC(Oc3ccccc3C(F)(F)F)CC1)C2`?
Answer: IC50 [1]: 48 µg/mL (≈ 92.9 µM); IC50 [2]: 6.2 µg/mL (≈ 12 µM)

Question: With `Cc1cc(Cl)ccc1-c1ccc(CN2CCc3c(C)ccc(N4CCN(C)CC4)c3C2)nc1` as the compound, how does the MIC90 [3] read?
Answer: 0.79 µg/mL (≈ 1.71 µM)

Question: What about the IC50 [4] of the same compound?
Answer: 14 µg/mL (≈ 30.4 µM)

Question: And the CLH [5]?
Answer: 5.52 mL/h/kg

Question: What about the CLH [6] of the same compound?
Answer: 14.3 mL/h/kg

Question: What about the MIC90 [7] of the same compound?
Answer: 5.2 µg/mL (≈ 11.3 µM)

Question: With `Cc1cc(Cl)ccc1-c1ccc(N2CCc3c(C)ccc(N4CCN(C)CC4)c3C2)nc1` as the compound, how does the MIC90 [3] read?
Answer: 1.9 µg/mL (≈ 4.25 µM)

Question: What about the IC50 [4] of the same compound?
Answer: 22 µg/mL (≈ 49.2 µM)

Question: And the CLH [5]?
Answer: 1.32 mL/h/kg

Question: And the CLH [6]?
Answer: 2.1 mL/h/kg

Question: What about the IC50 [1] of the same compound?
Answer: 23 µg/mL (≈ 51.5 µM)

Question: And the MIC90 [7]?
Answer: 2.4 µg/mL (≈ 5.37 µM)

Question: What about the IC50 [2] of the same compound?
Answer: 5.5 µg/mL (≈ 12.3 µM)

Question: For `Cc1ccc(N2CCN(C)CC2)c2c1CCN(C(=O)Nc1ccc(-c3cc(C(F)(F)F)cc(C(F)(F)F)c3)cn1)C2`, which IC50 [1] is on record?
Answer: 13 µg/mL (≈ 22.5 µM)

Question: And the IC50 [2]?
Answer: 14 µg/mL (≈ 24.2 µM)

Question: Which results are given for `COc1ccc(N2CCN(C)CC2)c2c1CCN(c1ccc(-c3cc(C(F)(F)F)cc(C(F)(F)F)c3)cn1)C2`?
Answer: MIC90 [3]: 7.9 µg/mL (≈ 14.3 µM); IC50 [4]: 19 µg/mL (≈ 34.5 µM); MIC90 [7]: 12 µg/mL (≈ 21.8 µM)

Question: With `CCc1ccc(N2CCN(C)CC2)c2c1CCN(C(=O)Nc1ccc(-c3ccc(C(F)(F)F)cc3)cn1)C2` as the compound, how does the CLH [5] read?
Answer: 6.42 mL/h/kg

Question: And the CLH [6]?
Answer: 48.6 mL/h/kg

Question: And the IC50 [1]?
Answer: 7.2 µg/mL (≈ 13.8 µM)

Question: And the IC50 [2]?
Answer: 2.2 µg/mL (≈ 4.2 µM)

Question: With `Cc1cc(Cl)ccc1-c1ccc(NC(=O)N2CCc3c(F)ccc(N4CCN(C)CC4)c3C2)nc1` as the compound, how does the CLH [5] read?
Answer: 3 mL/h/kg

Question: What about the CLH [6] of the same compound?
Answer: 3.9 mL/h/kg

Question: What about the IC50 [1] of the same compound?
Answer: 17 µg/mL (≈ 34.4 µM)

Question: And the IC50 [2]?
Answer: 1.8 µg/mL (≈ 3.64 µM)

Question: Which results are given for `CN1CCN(c2cccc3c2CN(Cc2ccc(-c4ccc(Cl)cc4)cn2)CC3)CC1`?
Answer: CLH [5]: 7.26 mL/h/kg; CLH [6]: 14.3 mL/h/kg; IC50 [1]: > 500 µg/mL; IC50 [2]: 7.2 µg/mL (≈ 16.6 µM); selectivity ratio [8]: > 70

Question: What does the source list for `Cc1ccc(N2CCN(C)CC2)c2c1CCN(c1ccc(-c3ccc(C(C)(C)C)cc3)cn1)C2`?
Answer: MIC90 [3]: 1.4 µg/mL (≈ 3.08 µM); IC50 [4]: 18 µg/mL (≈ 39.6 µM); CLH [5]: 2.46 mL/h/kg; CLH [6]: 3.36 mL/h/kg; MIC90 [7]: 3.4 µg/mL (≈ 7.48 µM)

Question: For `COc1ccc(N2CCN(C)CC2)c2c1CCN(C(=O)Nc1ccc(-c3ccc(Cl)cc3Cl)cn1)C2`, which CLH [5] is on record?
Answer: 2.88 mL/h/kg

Question: What about the CLH [6] of the same compound?
Answer: 35 mL/h/kg

Question: And the IC50 [1]?
Answer: 27 µg/mL (≈ 51.3 µM)

Question: And the IC50 [2]?
Answer: 3 µg/mL (≈ 5.7 µM)

Question: For `CN1CCN(c2cccc3c2CN(C(=O)Nc2ccc(-c4ccc(OC(F)(F)F)cc4)cn2)CC3)CC1`, which IC50 [1] is on record?
Answer: > 500 µg/mL

Question: And the IC50 [2]?
Answer: 6.2 µg/mL (≈ 12.1 µM)

Question: And the selectivity ratio [8]?
Answer: > 80

Question: What does the source list for `COc1ccc(N2CCN(C)CC2)c2c1CCN(Cc1ccc(-c3ccc(Cl)cc3C)cn1)C2`?
Answer: MIC90 [3]: 1.8 µg/mL (≈ 3.77 µM); IC50 [4]: 12 µg/mL (≈ 25.2 µM); MIC90 [7]: 6.1 µg/mL (≈ 12.8 µM)

Question: With `COc1ccc(N2CCN(C)CC2)c2c1CCN(C(=O)Nc1ccc(-c3ccc(Cl)cc3C)cn1)C2` as the compound, how does the IC50 [1] read?
Answer: 20 µg/mL (≈ 39.5 µM)

Question: And the IC50 [2]?
Answer: 6.3 µg/mL (≈ 12.4 µM)

Question: Which CLH [5] does the source give for `Cc1ccc(N2CCN(C)CC2)c2c1CCN(C(=O)N1CCC(Oc3ccc(OC(F)(F)F)cc3)CC1)C2` here?
Answer: 2.88 mL/h/kg

Question: And the CLH [6]?
Answer: 2.4 mL/h/kg

Question: For `COc1nc2ccc(Br)cc2cc1[C@@H](c1ccccc1)[C@@](O)(CCN(C)C)c1cccc2ccccc12` [BEDAQUILINE], which IC50 [1] is on record?
Answer: > 1000 µg/mL
